We go through two compounds from paper PMC3928098 (Leukemia, 2013).

In data set [1] the test system is MM.1S cells. The data set is described as follows: RNA synthesis assay, [5'-3H]uridine incorporation, MM.1S. It counts as cell-based, human.
Data set [2] in a line: MM xenograft murine model, body weight and toxicity. It counts as in vivo, CB-17 SCID mice. In a few lines:
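MM.1S s.c. xenografts in irradiated SCID mice; test compound at 30 or 40 mg/kg, or D5W pH5.2 vehicle, given IV by tail vein daily for 5 days once tumours reached ~100 mg. Body weight and tumour size were recorded every alternate day. Mice were euthanised by CO2 if tumour exceeded 2 cm or ulcerated.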

Data set [3] concerns cyclin D1-CDK4 (K4/D1). To be noted: read-out: IC50 K4/D1; in vitro cell-free kinase assay; cited from earlier work.
Data set [4] relates to healthy donor PBMCs. In words: cytotoxicity in healthy donor PBMCs. It counts as cell-based, human. To be noted: compared with tumor cells from MM patients, 50nM. In a few lines:
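PBMCs were obtained from healthy volunteer blood by Ficoll-Hipaque gradient separation before exposure to test compound.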

Data set [5] relates to MM.1S cells. The data set is described as follows: NAD+/NADH quantification assay. The note with it: 50nM. Type of data set: cell-based, human. The gist of the method:
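MM.1S cells were cultured with 50 nM test compound and 5 × 10⁵ cells were extracted. For total NAD, extract was incubated with NAD Cycling Mix for 5 min at RT to convert NAD+ to NADH. For NADH, extract was heated at 60°C for 30 min to decompose NAD+. Developer was added for 40 min in the dark and read at 450 nm, in duplicate. Ratio = (NADt − NADH)/NADH.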

Data set [6] relates to cyclin H-CDK7 (K7/H). In words: in vitro cell-free kinase assay, cyclin H-CDK7. Type of data set: biochemical. The note with it: in vitro kinase assays, compared with CDK 1, 2, 3, 4, 5 and 9.
The subject of data set [7] is Jak2. The note with it: read-out: IC50 Jak2; in vitro cell-free kinase assay; cited from earlier work.
Data set [8] deals with MM.1S cells. The data set is described as follows: cell cycle analysis by PI flow cytometry. Type of data set: cell-based, human. To be noted: 50nM, 12h. In a few lines: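 MM.1S cells (1 × 10⁶) were cultured in medium or with 50 nM test compound for 12 and 24 h, then washed in ice-cold PBS. They were fixed in 100% ethanol for 1 h at 4°C, treated with RNase for 30 min at 37°C, and stained with propidium iodide. Cell cycle profiles were acquired by flow cytometry and modelled for phase distribution.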

Data set [9] deals with primary tumor cells from MM patients (CD138+). In words: MTT viability of primary tumor cells from MM patients. It counts as cell-based, human. To be noted: 0-100nM, MTT at 48h. In a few lines: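 Bone marrow mononuclear cells from MM patient aspirates were separated on Ficoll-Hipaque, and plasma cells were purified by anti-CD138 magnetic bead positive selection. Cells were cultured with test compound (0–100 nM) and viability was read by MTT at 48 h (570/630 nm). Values are means ±SD of triplicate cultures.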

The test system of data set [10] is p35-CDK5 (K5/p35). To be noted: read-out: IC50 K5/p35; in vitro cell-free kinase assay; cited from earlier work.
For data set [11], the system named is cyclin B1-CDK1 (K1/B1). The note with it: read-out: IC50 K1/B1; in vitro cell-free kinase assay; cited from earlier work.
In data set [12] the test system is GSK-3β. The note with it: read-out: IC50 GSK-3β; in vitro cell-free kinase assay; cited from earlier work.
For data set [13], the system named is p-RNAPII S2/S5 in MM cell lines. In words: western blot of phosphorylated RNAPII S2/S5. To be noted: 0-8h, 25-100nM, all tested MM cell lines, immunoblot. Type of data set: cell-based, human. The gist of the method:
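MM cell lines were exposed to test compound (0–100 nM) for 1, 4 and 8 h. Whole-cell lysates were run on SDS-PAGE and transferred to nitrocellulose. Blots were probed with phosphospecific antibodies to RNAPII S2/S5 and re-probed for actin, tubulin or GAPDH as loading controls.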

The test system of data set [14] is U266, OPM1, and RPMI MM cell lines. In words: RNA synthesis assay in p53-mutated MM cell lines. Type of data set: cell-based, human. To be noted: 0-100nM, 24h. The gist of the method:
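p53-mutant U266, OPM1 and RPMI cells (2–3 × 10³/well) were treated at 37°C with test compound (0–100 nM) for 2 and 24 h. [5′-³H]uridine was then added, and cells were harvested and counted by scintillation. Values are means ±SD of triplicate cultures.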

For data set [15], the system named is MEK1. To be noted: read-out: IC50 MEK1; in vitro cell-free kinase assay; cited from earlier work.
The subject of data set [16] is AMPK. To be noted: read-out: IC50 AMPK; in vitro cell-free kinase assay; cited from earlier work.
The test system of data set [17] is p53 knockdown MM.1S cells. The data set is described as follows: MTT viability of p53 shRNA knockdown MM.1S. It counts as cell-based, human. To be noted: p53 shRNA-transduced MM.1S versus control, MTT 48h. In a few lines: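 MM.1S cells were transduced with lentiviral shTP53 or empty-vector particles in medium with polybrene (8 μg/ml), and medium was refreshed at 24 h. Infection was checked at 72 h by puromycin (2 μg/ml) sensitivity against parental cells, using MTT. Transduced cells were then exposed to test compound and viability was read by MTT, in triplicate cultures.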

The subject of data set [18] is MM.1S cells. In words: DNA synthesis assay, [3H-TdR] uptake. It counts as cell-based, human. To be noted: BMSCs-stimulated MM.1S cells. The gist of the method:
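MM.1S cells (2–3 × 10³/well) were plated alone or with patient-derived BMSCs and exposed to varying test compound concentrations for 8 and 24 h at 37°C. [³H-TdR] ([…]) was pulsed in the last 8 h. Cells were harvested and counted by scintillation. Values are means ±SD of triplicate cultures.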

Data set [19] has as its system cyclin D3-CDK6 (K6/D3). The note with it: read-out: IC50 K6/D3; in vitro cell-free kinase assay; cited from earlier work.
Data set [20] deals with cyclin E-CDK3 (K3/E). The note with it: read-out: IC50 K3/E; in vitro cell-free kinase assay; cited from earlier work.
Data set [21] relates to MM.1S cells. In words: annexin V-PI apoptosis detection. It counts as cell-based, human. To be noted: 50nM, 12 hours. The gist of the method:
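MM.1S cells (1 × 10⁶) were exposed to 50 nM test compound or medium for 12–24 h. Cells were stained with annexin V-FITC and PI for 15 min, and annexin V+/PI+ apoptotic cells were counted by flow cytometry.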

Data set [22] has as its system miR-21-3p, miR-19a-5p, miR-92a-1-5p in U266 and OPM1 cells. In words: TaqMan specific miRNA assays. Type of data set: cell-based, human. The note with it: 50nM for 8h. In a few lines:
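U266, OPM1 and RPMI cells were cultured for 8 h in medium alone or with 50 nM test compound. Total RNA was isolated with a mirVana kit. miR-21-3p, miR-19a-5p and miR-92a-1-5p were quantified with target-specific TaqMan MicroRNA Assays following the manufacturer's protocol.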

The subject of data set [23] is MM cell lines (MM.1S, MM.1R, H929, U266, OPM1, RPMI). The data set is described as follows: MTT cell viability assay in MM cell lines. It counts as cell-based. To be noted: Homo sapiens. The gist of the method: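 MM lines were grown in RPMI-1640 with 10% FBS, 2 mM L-glutamine and pen/strep, then treated with test compound (0–100 nM) for 24 and 48 h. MTT was added for 4 h at 37°C and dissolved in acidified isopropanol. Absorbance was read at 570 nm, corrected at 630 nm, with triplicate cultures.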

In data set [24] the test system is C-src. The note with it: read-out: IC50 C-src; in vitro cell-free kinase assay; cited from earlier work.
Data set [25] deals with cyclin T1-CDK9 (K9/T1). To be noted: read-out: IC50 K9/T1; in vitro cell-free kinase assay; cited from earlier work.
Data set [26] has as its system TAK1. The note with it: read-out: IC50 TAK1; in vitro cell-free kinase assay; cited from earlier work.
For data set [27], the system named is MM.1S cells xenograft. The data set is described as follows: MM xenograft murine model, anti-MM activity. To be noted: for maximum TGI (%): day 14 following end of treatment. Type of data set: in vivo, CB-17 SCID mice. In a few lines:
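SCID mice were irradiated, then inoculated s.c. in the upper back 24 h later with MM.1S cells (2.5 × 10⁶ in methods; 3 × 10⁶ in 100 uL RPMI in legend). At ~100 mg tumour, mice were randomised to test compound in D5W pH5.2 or D5W vehicle, IV tail vein daily ×5 (n=8, 9, 10). Calipers every other day; volume = ½·L·W². TGI = 100 − T/C%; log10 cell kill from growth delay and doubling time; survival timed from first treatment day.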

For data set [28], the system named is cyclin H-CDK7 (K7/H). To be noted: read-out: IC50 K7/H; in vitro cell-free kinase assay; cited from earlier work.
The test system of data set [29] is cyclin E-CDK2 (K2/E). The note with it: read-out: IC50 K2/E; in vitro cell-free kinase assay; cited from earlier work.
Data set [30] concerns Fms. To be noted: read-out: IC50 Fms; in vitro cell-free kinase assay; cited from earlier work.
For data set [31], the system named is p53 DNA binding activity in MM.1S cells. The data set is described as follows: sequence specific p53 DNA binding assay. Type of data set: cell-based, human. The note with it: 50nM, 4h. The gist of the method:
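MM.1S cells were cultured with medium or 50 nM test compound for 1, 4 and 8 h, and nuclear proteins were then isolated. Extracts were incubated overnight in wells coated with dsDNA carrying the p53 response element. Bound p53 was detected with an anti-p53 primary antibody and an HRP-linked secondary, read colorimetrically at 450 nm, in triplicate.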

The subject of data set [32] is cyclin D3-CDK6 (K6/D3). In words: in vitro cell-free kinase assay, cyclin D3-CDK6. Type of data set: biochemical. The note with it: in vitro kinase assays, compared with CDK 1, 2, 3, 4, 5 and 9.

SMILES strings stand for the structures.

As for `COCCN1CCN(Cc2ccc(-c3n[nH]c4c3C(=O)c3c(NC(=O)NN5CCOCC5)cccc3-4)cc2)CC1.Cl.Cl` [RGB-286638, 1-(3-{4-[4-(2-Methoxyethyl)-piperazin-1-ylmethyl]-phenyl}-4-oxo-1,4-dihydroindeno[1,2-c]pyrazol-5-yl)-3-morpholin-4-yl-urea dihydrochloride], the “reduction of total level of transcripts” value in data set [1] (BMSCs-stimulated MM.1S cells, 8h) was ~ 50%. Also, the effect on transcription result in [1] (BMSCs-stimulated MM.1S cells, 24h) is given as “blocked transcription”. For the same compound, the “reduction of RNA synthesis” value in [1] (MM.1S, 50nM or 100nM, two hours) is on record as 50%. The “maximum percentage of body weight (BW) loss” value came out at 8.4% in data set [2] (30mg/kg dosage schedule, day 5) and 9.9% in data set [2] (40 mg/kg dosing, day 15). The toxic deaths result in [2] (30 and 40 mg/kg IV daily for 5 days) is given as “No toxic deaths”. Moreover, the IC50 is 4 nM in data set [3]; 50 nM in [7]; 5 nM in data set [10]; 2 nM in data set [11]; 3 nM in data set [12]; 54 nM in data set [15]. Also, the IC50 in data set [16] is 41 nM; in data set [19], 55 nM; in data set [20] it was 5 nM; in data set [23] (read-out: IC50, MM cell proliferation), 50 to 100 nM; in [24] it was 25 nM; in [25], 1 nM. In addition, the IC50 in data set [26] is 5 nM; in data set [28], 44 nM; in data set [29] it was 3 nM; in [30] it was 1 nM. Besides, in data set [4], the “cytotoxicity in healthy donor PBMCs” value was “less cytotoxicity”. Further, the NADH depletion in [5] turned out to be 50%. The same compound gave an NADt depletion in data set [5] of 30%. In addition, the “fold less active against CDK 7” value in data set [6] turned out to be 44 fold. Moreover, in data set [8], the “effect on cell cycle” value was “G1 and G2/M cell cycle arrest”. The “cytotoxicity in primary tumor cells from MM patients” value in data set [9] is listed as “comparable cytotoxicity to MM cell lines”. In addition, the “effect on p-RNAPII S2/S5” value in data set [13] is “rapid downregulation”. Further, the “effect on RNA synthesis” value in data set [14] is listed as “significant inhibition”. Further, in [17], the “cells rescued from RGB-286638-induced cell death by p53 knockdown” value is given as 14%. Also, the “reduction in DNA synthesis” value in data set [18] (8h) stood at 60%. The “effect on MM.1S proliferation” value in data set [18] (24h) is on record as “complete block”. Also, in data set [21], the “apoptotic MM cells, Annexin/PI staining” value was determined as 25%. Also, the “miR-21-3p, miR-19a-5p, and miR-92a-1-5p levels” value in data set [22] is “significantly reduced”. Further, in data set [23] (48 h, read-out: EC50, viability by MTT assay), the EC50 lay within 20 to 70 nM. In addition, the “maximum TGI (%)” value in [27] (30 mg/kg IV daily for 5 days) turned out to be 85.06%; in data set [27] (40 mg/kg IV daily for 5 days), 86.34%. Besides, the “log10 cell kill (LCK Td: 4.5 days)” value in [27] (both treated groups (30 mg/kg and 40 mg/kg IV, 5 days)) was determined as 1.6. Also, in [27] (both treated groups (30 and 40 mg/kg), controls day 24), the “survival, first death” value was found to be 43 days. The “p53 sequence specific DNA binding” value in data set [31] is reported as “increased p53 DNA binding”. For the same compound, the “fold less active against CDK 6” value in [32] amounted to 55 fold.

With `OC[C@H]1OC(n2cnc3cc(Cl)c(Cl)cc32)[C@H](O)[C@@H]1O` (stereo partly drawn) [DRB, 5,6-Dichloro-1—D-ribofuranosylbenzimidazole, reference compound], the “effect on RNA synthesis” value in [1] (MM.1S, 2h, Suppl. Fig. S3) was “significantly inhibited RNA synthesis”.
